According to the RNAGym collection of RNA variant scans (doi:10.1038/nmeth.2970):

B1: NELF-E aptamer (parent)
chain: CCCAACGACUGCCGAGCGAGAUUACGCUUGAGCGCCCCACUGAGGAUGCCCACGGGCGAUUGGGGCACGG

Variants of: B1
Experiment: HiTS-RAP
Details: with NELF-E (Drosophila)
Method in brief: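 Aptamer DNA templates carrying a T7 promoter and ter site were sequenced on an Illumina GAIIx flowcell, then transcribed in situ by T7 RNA polymerase and halted by GST-Tus (30 minutes, 37°C). Clusters were imaged after 30-minute room-temperature equilibration with NELF-E-mOrange at 0.064 to 1000 nM in HEPES binding buffer, and only the first binding curve was used. Intensities were normalised to sequencing intensity and averaged per sequence. Kd came from weighted Hill fits, keeping fits with variance below 1,000,000.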

Variant	Kd
CCCAACGACUGCCGAGCGAGAUUACGCUUGAGCGCCCCACUGAGGAUGCCCACUGGCGAUUGGGGCACGG [G54U]	6.39 nM
CCCAACGACUGCCGAGCGAGAUGACGCUUUAGCGCCCCACUGAGGAUGCCCACGGGCGAUUGGGGCACGG [U23G G30U]	7.41 nM
CCCGACGACUGCCAAGCGAGAUUACGCUUGAGCGCCCCACUGAGGAUGCCCACGGGCGAUUGGGGCACGG [A4G G14A]	5.98 nM
CCCAACGAGUGCCGAGCGAUAUUACGCUUGAGCGCCCCACUGAGGAUGCCCACGGGCGAUUGGGGCACGG [C9G G20U]	7.26 nM
CCCCACUACUGCCGAGCGAGAUUACGCUUGAGCGCCCCACUGAGGAUGCCCACGGGCGAUUGGGGCACGG [A4C G7U]	6.88 nM
CCCUUCGACUGCCGAGCGAGAUUACGCUUGAGCGCCCCACUGAGGAUGCCCACGGGCGAUUGGGGCACGG [A4U A5U]	4.82 nM
CCCAACGACUGCCGAGCGAGAUUACGCUUGAGCGCCACACUGAGGAUGCCCACGGGCGAUUGGGGCACGG [C37A]	13.7 nM
CCCAACGACUACCAAGCGAGAUUACGCUUGAGCGCCCCACUGAGGAUGCCCACGGGCGAUUGGGGCACGG [G11A G14A]	6.34 nM
CCCAACGACUACCGAGCGAGAUUACGCCUGAGCGCCCCACUGAGGAUGCCCACGGGCGAUUGGGGCACGG [G11A U28C]	9.79 nM
CCCAACGACUGCCGAGCGAGAUUACGCUUGAGCGCCCCACUGGUGAUGCCCACGGGCGAUUGGGGCACGG [A43G G44U]	5.97 nM
CCCAACUGCUGCCGAGCGAGAUUACGCUUGAGCGCCCCACUGAGGAUGCCCACGGGCGAUUGGGGCACGG [G7U A8G]	5.66 nM
CCCAACGAGUGCCGGGCGAGAUUACGCUUGAGCGCCCCACUGAGGAUGCCCACGGGCGAUUGGGGCACGG [C9G A15G]	6.64 nM
CCCAACGACUGCCGAGUGGGAUUACGCUUGAGCGCCCCACUGAGGAUGCCCACGGGCGAUUGGGGCACGG [C17U A19G]	7.29 nM
CCCAACGACGGCCGAGCGAGAUUACGCUUGAGCGCCCCACUGAGGAUGGCCACGGGCGAUUGGGGCACGG [U10G C49G]	7.15 nM
CCCUACGACUGCCGAGCGAGAUUACGCUUGUGCGCCCCACUGAGGAUGCCCACGGGCGAUUGGGGCACGG [A4U A31U]	7.69 nM
CCCAACGACGGCCGAGCGAGAUUACGCUUGAGCGCCCCACUGAGAAUGCCCACGGGCGAUUGGGGCACGG [U10G G45A]	68.6 nM
CCCAACGACGGCCGAGCGAGAUUACGCUUGAGCGCCCCACUGAGGAUGCCCACGGGCGAUUGGGGCUCGG [U10G A67U]	6.91 nM
CCCAACGACUGCCGAGCGAGAUUGCGCUUGAGCGCCCCACUGUGGAUGCCCACGGGCGAUUGGGGCACGG [A24G A43U]	55.4 nM
CCCAACGGCUGCCGAGUGAGAUUACGCUUGAGCGCCCCACUGAGGAUGCCCACGGGCGAUUGGGGCACGG [A8G C17U]	4.94 nM

Variant	Kd
CCCAACGUCUGCCGAGCGAGAUUACGCUUGAGCGCCCCACUGAGGAGGCCCACGGGCGAUUGGGGCACGG [A8U U47G]	5.6 nM
CCCAACGUCUGCGGAGCGAGAUUACGCUUGAGCGCCCCACUGAGGAUGCCCACGGGCGAUUGGGGCACGG [A8U C13G]	6.33 nM
CCCAACGACUGCCGAGCGAAAUUACGCUUGAGCGCCCCACGGAGGAUGCCCACGGGCGAUUGGGGCACGG [G20A U41G]	5.24 nM
CCCAACGACUGCCGAGCGAGAUUACGCUUGAGCGCCCCUCGGAGGAUGCCCACGGGCGAUUGGGGCACGG [A39U U41G]	30.7 nM
CCCGACGACUGCCGAGCGAGAUUACGCUUGAGCGCCCCACUGAGGAUGCCCACGGGCGAUUUGGGCACGG [A4G G62U]	8.86 nM
CCCAAGGACUGCCGAGCGAGAUUACGCUUGAGCGCCCCACUGAGGAUGCCCAGGGGCGAUUGGGGCACGG [C6G C53G]	7.67 nM
CCCAACGACUGCCGAGCGAGAUUACGCUUGAGCGCCCCACAGAGGAUGCCCUCGGGCGAUUGGGGCACGG [U41A A52U]	81 nM
CCCAACGACUGGCGAGCGAGAUUACGCUUGAGCGCCUCACUGAGGAUGCCCACGGGCGAUUGGGGCACGG [C12G C37U]	16.6 nM
CCCAACGACUGCCGAGCGAGAUUACGCUUAGGCGCCCCACUGAGGAUGCCCACGGGCGAUUGGGGCACGG [G30A A31G]	5.33 nM
CCCUACGACUACCGAGCGAGAUUACGCUUGAGCGCCCCACUGAGGAUGCCCACGGGCGAUUGGGGCACGG [A4U G11A]	4.95 nM
CCCAACGACCGCCGAGCGAGAUUACGCUCGAGCGCCCCACUGAGGAUGCCCACGGGCGAUUGGGGCACGG [U10C U29C]	7.71 nM
CCCAAGGACUGCCGAGCGAGAUUACGCUUGAGCGCCCCGCUGAGGAUGCCCACGGGCGAUUGGGGCACGG [C6G A39G]	9.71 nM
CCCAACGGCUGCCGAGCGAGAUUACGCUUGAGCGCCCCACUGAAGAUGCCCACGGGCGAUUGGGGCACGG [A8G G44A]	39.3 nM
CCCAACGACUGGCGAGCGAGAUUACGCUUGAGCGCCCCACUGAGGAGGCCCACGGGCGAUUGGGGCACGG [C12G U47G]	8.13 nM
CCCAACGUCUGCCGAGCGAGAUUACGCUUGAGCGCCCCACUGAGGAUGCCCUCGGGCGAUUGGGGCACGG [A8U A52U]	17.4 nM
CCCAACGACGGCCGAGCGAGCUUACGCUUGAGCGCCCCACUGAGGAUGCCCACGGGCGAUUGGGGCACGG [U10G A21C]	4.39 nM
CCCAACGACUUCCGAGCGAGAUUACGCUUGGGCGCCCCACUGAGGAUGCCCACGGGCGAUUGGGGCACGG [G11U A31G]	7.38 nM
CCCAACGACGGCCGAGCGAGAUUACGCUUGAGCGCCCCACUGAGGAUGCCCACGGGCGAUUGGGGAACGG [U10G C66A]	5.44 nM
CCCAACGACGGCCGAGCGAGAUUACGCUUGAGCGCCCCACUGAGGAUGCCCACGGGCGAUUGGGGGACGG [U10G C66G]	4.43 nM
